We go through 14 compounds from PubChem BioAssay.

The source made the active and inactive calls.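 The calls were made as follows, unless noted: active = viability at or below 10% of carrier control in both of two separate runs; inconclusive = viability at or below 10% in only one of the two runs; inactive = the rest.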

The nature of assay [1]: reducers of endogenous Her2 protein level, primary screen, SKBR3 breast tumor cells, AlphaScreen, ATP viability (AID 461;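 active = Her2 level under about 52% in both replicate screens, with viability over 70% of control, limit read from the data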;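 as to Her2 level: lower value means less Her2 protein in the cells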;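 as to viability: percent of carrier control wells set as 100% viability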). Particulars: 18-24 h, measured here: SKBR3 viability, ATP luminescence, at 10 µM.
Assay [2] concerns the target Receptor tyrosine-protein kinase erbB-2 (Homo sapiens) (UniProt P04626). The description is as above. The following applies: 18-24 h, at 10 µM, stronger effect = lower value.
Assay [3] can be described thus: SK-BR-3 cell growth inhibitors, pilot screen, 24 h, human (AID 572).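 Also: compound exposure lasted between 18 and 24 h rather than exactly 24 h; 100% = carrier-treated control wells.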 The following applies: SK-BR-3 viability, CellTiter-Glo luminescence, at 10 µM, stronger effect = lower value.
The nature of assay [4]: HUVEC growth inhibition – cell-based, human, primary screen (AID 575;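 active = viability at or below 30% in both replicate assays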;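 also: 100% = median of untreated cell wells with 0.1% DMSO on each plate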). Particulars: HUVEC proliferation, CellTiter-Glo luminescence, 72 h; at 10 µM; stronger effect = lower value. Put shortly:
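System: primary human umbilical vein endothelial cells; Quantity: 1250 endothelial cells in each well; Buffer or medium: supplemented EBM, 2% fetal bovine serum; Doses: one dose, 10 µM final, 0.1% DMSO; Incubation: 72 h compound incubation; Technique: ATP-based CellTiter-Glo luminescent read; Evaluation: percent of median DMSO-control luminescence; Controls: vehicle and MePR control wells.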

Assay [5] is described as follows: growth inhibitors of H69AR lung tumor, primary screen, human, duplicate replicates (AID 580;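 active = viability at or under a set limit in both replicates, limit being median viability minus 3 SD, cut at about 48% in these data, passing the limit was not always enough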;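 also: 100% = mean luminescence of untreated wells and 0% = no signal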). Particulars: H69AR lung tumor cells viability, ATP luminescence, 72 h; at 10 µM; stronger effect = lower value.
The nature of assay [6]: reversal of MRP1-mediated doxorubicin resistance, pilot screen, H69AR cells, doxorubicin co-treatment (AID 601;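 active = viability loss from added drug above about 55%, and viability with drug at most 40%, in both replicates, limit read from the data, passing the limit was not always enough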). The following applies: CellTiter-Glo, 72 h, at 10 µM; for differential viability (reversal): stronger effect = higher value.
Assay [7] is described as follows: 384-well plate pilot, post-Golgi transport modulator project, inhibition of yeast transport mutant growth (AID 636; in the data active = inhibition above about 31%). Particulars: absorbance 615 nm, about 18 h, stronger effect = higher value.
Assay [8] in a line: growth suppression of yeast trafficking mutant, preliminary HTS, modulators of trafficking downstream of Golgi apparatus project, 1536-format plate, OD 615 nm (AID 637; in the data active = inhibition above about 30%). The following applies: yeast transport mutant growth, absorbance 615 nm, 18 h; stronger effect = higher value.
Setting [9] is: H69AR cells + 2 uM doxorubicin, measured here: viability with 2 uM doxorubicin, stronger effect = lower value.
Setting [10] is: H69AR cells, compound alone cytotoxicity.

Sequence of Receptor tyrosine-protein kinase erbB-2 (Homo sapiens) (P04626 whole entry, looked up): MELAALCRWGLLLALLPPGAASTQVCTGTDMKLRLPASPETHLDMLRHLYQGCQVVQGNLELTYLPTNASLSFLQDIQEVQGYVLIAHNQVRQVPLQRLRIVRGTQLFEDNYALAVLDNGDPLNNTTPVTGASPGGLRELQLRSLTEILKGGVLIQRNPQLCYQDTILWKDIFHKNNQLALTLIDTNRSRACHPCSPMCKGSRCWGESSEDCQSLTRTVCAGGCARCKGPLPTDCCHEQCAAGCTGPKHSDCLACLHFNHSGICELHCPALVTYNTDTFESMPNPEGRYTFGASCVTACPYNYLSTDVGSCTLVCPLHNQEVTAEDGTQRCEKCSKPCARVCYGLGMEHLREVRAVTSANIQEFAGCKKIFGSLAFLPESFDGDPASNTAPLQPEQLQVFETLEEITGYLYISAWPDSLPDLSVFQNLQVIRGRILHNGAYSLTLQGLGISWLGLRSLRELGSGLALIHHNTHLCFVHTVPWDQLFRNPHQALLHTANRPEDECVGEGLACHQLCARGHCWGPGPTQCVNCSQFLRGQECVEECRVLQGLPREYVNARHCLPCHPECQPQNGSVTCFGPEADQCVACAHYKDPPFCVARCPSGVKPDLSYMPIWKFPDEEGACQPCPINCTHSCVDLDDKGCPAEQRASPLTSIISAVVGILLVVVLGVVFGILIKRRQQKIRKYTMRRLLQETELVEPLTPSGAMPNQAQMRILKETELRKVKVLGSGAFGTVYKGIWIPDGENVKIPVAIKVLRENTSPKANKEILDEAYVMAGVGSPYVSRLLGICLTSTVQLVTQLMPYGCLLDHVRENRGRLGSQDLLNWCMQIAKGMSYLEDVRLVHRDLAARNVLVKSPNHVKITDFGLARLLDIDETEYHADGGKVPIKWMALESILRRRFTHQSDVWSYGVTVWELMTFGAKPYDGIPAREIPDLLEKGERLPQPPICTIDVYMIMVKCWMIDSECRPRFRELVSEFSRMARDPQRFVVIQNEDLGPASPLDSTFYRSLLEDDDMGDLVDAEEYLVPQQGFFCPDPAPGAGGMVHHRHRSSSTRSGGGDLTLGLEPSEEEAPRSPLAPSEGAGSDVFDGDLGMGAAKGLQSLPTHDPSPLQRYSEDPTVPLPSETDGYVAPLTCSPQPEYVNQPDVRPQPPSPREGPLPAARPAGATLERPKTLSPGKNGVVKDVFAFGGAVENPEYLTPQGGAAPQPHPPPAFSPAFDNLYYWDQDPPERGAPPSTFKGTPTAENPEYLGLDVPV

On to `CCOC(=O)N1CCN(C(=O)c2ccc3c(=O)n(CCc4ccccc4)c(=O)[nH]c3c2)CC1`, for which the viability in assay [1] is 98.5%; in assay [3], 98.5% (inactive); in assay [4], 77.1% (inactive); in assay [5], 85.6% (inactive); in assay [6] (setting [9]) it was 55.6%; in assay [6] (setting [10]) it was 85.6%. Also, the Her2 level in assay [2] is 108% (inactive). The differential viability (reversal) in assay [6] (H69AR cells + 2 uM doxorubicin) was 30% (inactive). The inhibition in assay [7] is -1.49% (inactive); in assay [8], 14.8% (inactive).
Regarding `CCOC(=O)c1ccccc1NC(=O)COC(=O)C1=COCCO1`, the viability in assay [1] is 98.5%; in assay [3], 98.5% (inactive); in assay [4], 96.7% (inactive); in assay [5] it was 88.7% (inactive); in assay [6] (setting [9]) it was 102%; in assay [6] (setting [10]), 88.7%. Besides, the Her2 level in assay [2] was 92% (inactive). In assay [6] (H69AR cells + 2 uM doxorubicin), the differential viability (reversal) was -13.3% (inactive). In addition, the inhibition is -5.81% (inactive) in assay [7] and 3% (inactive) in assay [8].
Turning to `COC(=O)c1ccccc1NC(=O)Cn1ccnc1`, the viability in assay [1] is 110%; in assay [3], 110% (inactive); in assay [4], 80.8% (inactive); in assay [5], 97.7% (inactive); in assay [6] (setting [9]) it was 101%; in assay [6] (setting [10]) it was 97.7%. Moreover, the Her2 level in assay [2] was 88.5% (inactive). Moreover, in assay [6] (H69AR cells + 2 uM doxorubicin), the differential viability (reversal) was -3.07% (inactive). Also, the inhibition in assay [7] was -2.3% (inactive); in assay [8] it was 1.11% (inactive).
In the case of `COC(=O)C(C)C1Sc2ccccc2NC1=O` (stereo not given), the viability in assay [1] is 121%; in assay [3] it was 121% (inactive); in assay [4], 119% (inactive); in assay [5], 93.9% (inactive); in assay [6] (setting [9]), 81.8%; in assay [6] (setting [10]), 93.9%. For the same compound, the Her2 level in assay [2] was 100% (inactive). In addition, the differential viability (reversal) in assay [6] (H69AR cells + 2 uM doxorubicin) was 12.1% (inactive). Besides, the inhibition was -7.7% (inactive) in assay [7] and 2.83% (inactive) in assay [8].
In the case of `Nc1cc(-c2ccccc2)ccc1O`, the viability in assay [1] was 100%; in assay [3], 100% (inactive); in assay [4] it was 86.3% (inactive); in assay [5] it was 73% (inactive); in assay [6] (setting [9]), 60.9%; in assay [6] (setting [10]), 73%. For the same compound, in assay [2], the Her2 level is 70.5% (inactive). Also, in assay [6] (H69AR cells + 2 uM doxorubicin), the differential viability (reversal) is 12% (inactive). For the same compound, the inhibition in assay [7] was -7.16% (inactive); in assay [8], 8.33% (inactive).
Take `O=C(NCc1ccccc1)c1ccc(OC2CSC2)cc1`: the viability was 88% in assay [1]; 88% (inactive) in assay [3]; 91.5% (inactive) in assay [4]; 112% (inactive) in assay [5]; 93.6% in assay [6] (setting [9]); 112% in assay [6] (setting [10]). In addition, the Her2 level in assay [2] was 103% (inactive). Further, the differential viability (reversal) in assay [6] (H69AR cells + 2 uM doxorubicin) was 18.5% (inactive). Moreover, the inhibition in assay [7] is 2.34% (inactive); in assay [8] it was -11% (inactive).
Turning to `Cn1c(=O)c2c(ncn2CC(=O)OCC(=O)NC2CCCc3ccccc32)n(C)c1=O` (stereo not given), the viability was 98% in assay [1]; 98% (inactive) in assay [3]; 110% (inactive) in assay [4]; 97.7% (inactive) in assay [5]; 92.4% in assay [6] (setting [9]); 97.7% in assay [6] (setting [10]). The Her2 level in assay [2] was 94% (inactive). The differential viability (reversal) in assay [6] (H69AR cells + 2 uM doxorubicin) was 5.3% (inactive). Also, the inhibition in assay [7] was -0.68% (inactive); in assay [8] it was 1.59% (inactive).
Turning to `CCOc1ccc(C(=O)OCc2nnc(-c3cccs3)o2)cc1OC`, the viability in assay [1] is 106%; in assay [3] it was 106% (inactive); in assay [4] it was 116% (inactive); in assay [5], 99.9% (inactive); in assay [6] (setting [9]), 74%; in assay [6] (setting [10]), 99.9%. In addition, in assay [2], the Her2 level was 96% (inactive). Moreover, the differential viability (reversal) in assay [6] (H69AR cells + 2 uM doxorubicin) is 25.9% (inactive). Further, the inhibition was -3.12% (inactive) in assay [7] and 2.38% (inactive) in assay [8].
Consider `Nc1ccc(C(=O)OCCCc2nc3ccccc3[nH]2)cc1`, for which the viability in assay [1] is 92%; in assay [3] it was 92% (inactive); in assay [4], 97.9% (inactive); in assay [5], 99.1% (inactive); in assay [6] (setting [9]), 97.4%; in assay [6] (setting [10]), 99.1%. Also, the Her2 level in assay [2] is 107% (inactive). Also, the differential viability (reversal) in assay [6] (H69AR cells + 2 uM doxorubicin) is 1.74% (inactive). Moreover, the inhibition in assay [7] is 5.41% (inactive); in assay [8], -19.1% (inactive).
In the case of `Cc1ccc(S(=O)(=O)N2CCOCC2)cc1C(=O)Nc1ccccn1`, the viability in assay [1] is 87%; in assay [3], 87% (inactive); in assay [4] it was 110% (inactive); in assay [5], 93.8% (inactive); in assay [6] (setting [9]) it was 86.1%; in assay [6] (setting [10]), 93.8%. In addition, the Her2 level in assay [2] was 83% (inactive). In assay [6] (H69AR cells + 2 uM doxorubicin), the differential viability (reversal) was 7.62% (inactive). The results for the inhibition in assay [7] and in assay [8] were -6.76% (inactive) and -3.17% (inactive), respectively.
Consider `O=C(NCc1ccco1)C1(S(=O)(=O)c2ccc(Cl)cc2)CC1`, for which the viability was 94% in assay [1]; 94% (inactive) in assay [3]; 103% (inactive) in assay [4]; 71.2% (inactive) in assay [5]; 92.8% in assay [6] (setting [9]); 71.2% in assay [6] (setting [10]). Further, in assay [2], the Her2 level is 86% (inactive). In addition, the differential viability (reversal) in assay [6] (H69AR cells + 2 uM doxorubicin) was -21.5% (inactive). Also, the values for the inhibition in assay [7] and in assay [8] were -0.65% (inactive) and 24.1% (inactive), respectively.
As to `CCOC(=O)c1c(NCc2ccc3c(c2)OCO3)c2ccccc2[nH]c1=O`, the viability is 100% in assay [1]; 100% (inactive) in assay [3]; 100% (inactive) in assay [4]; 87.3% (inactive) in assay [5]; 93.1% in assay [6] (setting [9]); 87.3% in assay [6] (setting [10]). Besides, the Her2 level in assay [2] is 69.5% (inactive). Further, the differential viability (reversal) in assay [6] (H69AR cells + 2 uM doxorubicin) is -5.86% (inactive). Moreover, the results for the inhibition in assay [7] and in assay [8] were -8.78% (inactive) and 1.33% (inactive), respectively.
`COc1ccc(C(=O)NCc2nnc(SCC(=O)Nc3cc(C)cc(C)c3)o2)cc1OC`: the viability in assay [1] is 89.5%; in assay [3] it was 89.5% (inactive); in assay [4] it was 99.6% (inactive); in assay [5], 89.3% (inactive); in assay [6] (setting [9]), 82%; in assay [6] (setting [10]), 89.3%. The Her2 level in assay [2] was 102% (inactive). For the same compound, in assay [6] (H69AR cells + 2 uM doxorubicin), the differential viability (reversal) is 7.32% (inactive). The inhibition in assay [7] is 0.13% (inactive); in assay [8] it was 1.33% (inactive).
For the compound `COc1ccc(-c2nc(C#N)c(N3CCN(c4ccccc4)CC3)o2)cc1`, the viability is 94.5% in assay [1]; 94.5% (inactive) in assay [3]; 94.7% (inactive) in assay [4]; 105% (inactive) in assay [5]; 93.8% in assay [6] (setting [9]); 105% in assay [6] (setting [10]). Besides, in assay [2], the Her2 level was 98.5% (inactive). The differential viability (reversal) in assay [6] (H69AR cells + 2 uM doxorubicin) was 11.7% (inactive). In addition, the inhibition was -2.05% (inactive) in assay [7] and 3.33% (inactive) in assay [8].
